A selection: hits, their analogues and other compounds. The true share with any hit is near 1.7%.
Pemphigus Ab inh: inhibitors of pemphigus antibody binding to DSG3, primary screen, biochemical, bead-based, flow cytometry, scFv-GFP; DSG3-coupled beads, scFv-anti-DSG3-GFP binding; active compounds read low; binding (percent of control), % at 10 µM; actives 0.48% (n = 310,000); Desmoglein-3 (Homo sapiens), P32926;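 active = binding more than 3 SD below its plate's average and above zero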;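 also: hits lower antibody fragment binding to DSG3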
Target sequence (P32926 whole entry, looked up, the tested form may be a part): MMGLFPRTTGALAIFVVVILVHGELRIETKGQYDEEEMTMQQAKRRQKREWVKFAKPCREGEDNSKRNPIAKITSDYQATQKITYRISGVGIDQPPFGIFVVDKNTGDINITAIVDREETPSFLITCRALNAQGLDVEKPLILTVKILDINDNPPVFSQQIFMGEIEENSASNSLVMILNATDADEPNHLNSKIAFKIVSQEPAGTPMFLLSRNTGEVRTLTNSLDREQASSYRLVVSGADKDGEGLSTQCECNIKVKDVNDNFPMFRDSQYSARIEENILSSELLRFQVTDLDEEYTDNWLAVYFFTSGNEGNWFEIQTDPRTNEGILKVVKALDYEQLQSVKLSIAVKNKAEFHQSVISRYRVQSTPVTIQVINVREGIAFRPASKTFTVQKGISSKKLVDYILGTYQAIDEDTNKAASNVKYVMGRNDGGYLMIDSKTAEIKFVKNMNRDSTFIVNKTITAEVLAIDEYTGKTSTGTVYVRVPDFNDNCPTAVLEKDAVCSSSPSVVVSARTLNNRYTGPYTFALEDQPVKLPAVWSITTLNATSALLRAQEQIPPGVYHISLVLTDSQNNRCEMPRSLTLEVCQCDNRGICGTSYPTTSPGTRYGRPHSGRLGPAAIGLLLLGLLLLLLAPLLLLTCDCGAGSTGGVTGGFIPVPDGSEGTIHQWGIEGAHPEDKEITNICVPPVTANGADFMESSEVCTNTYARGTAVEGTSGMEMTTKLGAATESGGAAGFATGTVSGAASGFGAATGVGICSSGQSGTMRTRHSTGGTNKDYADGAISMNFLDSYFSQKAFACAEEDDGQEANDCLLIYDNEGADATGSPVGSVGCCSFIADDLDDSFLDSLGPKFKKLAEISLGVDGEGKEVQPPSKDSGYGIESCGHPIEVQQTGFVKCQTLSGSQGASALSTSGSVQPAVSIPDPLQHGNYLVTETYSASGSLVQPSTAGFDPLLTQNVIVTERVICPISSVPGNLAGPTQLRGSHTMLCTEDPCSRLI
Neddylation inh: inhibitors of cullin neddylation, primary screen, biochemical, TR-FRET, uHTS, NAE and Ubc12. NEDD8-conjugating enzyme Ubc12 (Homo sapiens) + NEDD8-activating enzyme E1 regulatory …. actives 0.58% (n = 360,000). inhibition, % at 25 µM; in the data active = inhibition above about 36%
Efflux pump mplx: inhibitors of Candida efflux pumps in yeast, primary screen, S. cerevisiae, Nile Red, multiplex. S. cerevisiae Candida pump triplex. inhibition, % at 10 µM. actives 0.44% (n = 330,000);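 active = plate passing quality check with inhibition over a set limit, or well fluorescence over plate mean plus 4 SD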;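 also: Nile Red retained in pooled yeast measured as flow cytometry median fluorescence; 0% = buffer negative control and 100% = Enniatin B positive control; higher means more Nile Red kept so more efflux inhibition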
Arrestin-AP2 inh: inhibitors of beta-arrestin/AP2 binding, primary screen, biochemical, GPCR trafficking, flow cytometry; beta-arrestin 1 C-terminal peptide binding to AP2 beta2-adaptin appendage (human); FITC-arrestin peptide / GST-AP2 beads; AP2 beta2 appendage carries R879A mutation; inhibition, % at 10 µM; actives 0.31% (n = 340,000);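 active = inhibition above a set limit, near 3 SD of compounds lacking own fluorescence, cut at about 54% in these data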;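 also: plate controls were DMSO wells for no effect and 5 µM unlabelled arrestin peptide for full effect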
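Test system: GST-tagged AP2 beta2-adaptin appendage (R879A) on 4 µm glutathione beads; also added: fluorescein-tagged arrestin peptide at 50 nM final; timing: 12 min plus 1 h, RT; signal: flow cytometry, FL1 (488/535 nm); read-out: percent drop in bead-associated FITC signal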
Neddyl conf: blockade of NEDD8 conjugation to cullin – biochemical, TR-FRET, single concentration, confirmation; TR-FRET cullin neddylation biochemical assay; actives 13% (n = 1,800); shares compounds with Neddylation inh; calls only at 25 µM; in the data active = inhibition above about 40%;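 also: neddylation substrate is the cullin 1 ring ligase complex with SKP2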
An asterisk follows results filed as active.

Screening COc1ccc(NC(=O)CSc2nc3nc(-c4cccs4)cc(C(F)(F)F)c3c(=O)[nH]2)c(OC)c1 returned Pemphigus Ab inh 101, Neddylation inh 54*, Efflux pump mplx 0, Arrestin-AP2 inh 4 and Neddyl conf inactive.
For COCCCNC(=O)[C@H](Cc1ccccc1)NC(=O)CC[C@H]1O[C@@H](n2ccc(=O)[nH]c2=O)[C@H](O)[C@@H]1O the results were Neddylation inh 3.
CCn1c2ccccc2c2nc3cc(C(=O)O)ccc3nc21 was read as Pemphigus Ab inh 104, Neddylation inh 29 and Arrestin-AP2 inh 15.
Screening Cc1ccc(S(=O)(=O)NCC(=O)OCC(=O)c2cccs2)cc1 returned Pemphigus Ab inh 43*, Neddylation inh -49, Efflux pump mplx 0 and Arrestin-AP2 inh -6.
CC(C)c1ccc(Nc2nnns2)cc1 was read as Pemphigus Ab inh 111, Neddylation inh -1, Efflux pump mplx 0 and Arrestin-AP2 inh -12.
CC(=O)Nc1ccc(NC(=O)CCCSc2nc3ccccc3[nH]2)cc1 was read as Pemphigus Ab inh 102, Neddylation inh 7, Efflux pump mplx 0 and Arrestin-AP2 inh 2.
Screening CCCCc1cc(=O)oc2cc(OC3CCCCC3=O)ccc12 (centres undefined) returned Pemphigus Ab inh 100, Neddylation inh 39*, Efflux pump mplx 0, Arrestin-AP2 inh 25 and Neddyl conf inactive.
For CN(C)c1cccc(C(=O)NCc2ccc3c(c2)OCO3)c1 the results were Neddylation inh 44*, Efflux pump mplx 0, Arrestin-AP2 inh 5 and Neddyl conf active.
Screening COc1ccc(-c2nn(-c3ccccc3)cc2C2CC(c3cccs3)=NN2C(=O)CCC(=O)O)cc1 (centres undefined) returned Pemphigus Ab inh 97, Neddylation inh 46*, Efflux pump mplx 0, Arrestin-AP2 inh 3 and Neddyl conf inactive.
COC(=O)c1ccc2c(=O)n(CCN3CCOCC3)c(SCC(=O)Nc3ccc(OC)cc3OC)nc2c1 was read as Pemphigus Ab inh 97, Neddylation inh 3, Efflux pump mplx 0 and Arrestin-AP2 inh 4.
CN(C)CCSc1nc(N)c2c3c(sc2n1)CN(C)CC3 was read as Pemphigus Ab inh 107, Neddylation inh 39*, Efflux pump mplx 0, Arrestin-AP2 inh -3 and Neddyl conf inactive.
COc1ccc(CC(=O)O/N=C(\N)c2ccncc2)cc1 was read as Pemphigus Ab inh 115, Neddylation inh 5, Efflux pump mplx 0 and Arrestin-AP2 inh 3.
For O=C(O)CC(c1cccc2ccccc12)n1cccc1 (centres undefined) the results were Neddylation inh 1, Efflux pump mplx 0 and Arrestin-AP2 inh 12.
CCOc1ccc(Br)cc1CNc1ccc2c(c1)OCCO2 was read as Pemphigus Ab inh 99, Neddylation inh 0, Efflux pump mplx 0 and Arrestin-AP2 inh 8.
`O=C(Nc1ccccc1)Nc1nnc(/C=C/c2ccccc2Cl)s1` gave Pemphigus Ab inh 105, Neddylation inh 45*, Efflux pump mplx 0, Arrestin-AP2 inh -24 and Neddyl conf inactive.
Screening COC(=O)Nc1ccc(S(=O)(=O)N2CCC(C(=O)NCc3ccc4c(c3)OCO4)CC2)cc1 returned Pemphigus Ab inh 96, Neddylation inh 4, Efflux pump mplx 0 and Arrestin-AP2 inh 0.
For CCOC(=O)c1c(CN(CC)CC)oc2ccc(OC)cc12 the results were Pemphigus Ab inh 106, Neddylation inh 38*, Efflux pump mplx 0, Arrestin-AP2 inh 11 and Neddyl conf inactive.
`COc1ccc2oc(C(=O)OCC(=O)Nc3ccc(OC)c(S(N)(=O)=O)c3)c(C)c2c1` gave Pemphigus Ab inh 104, Neddylation inh 53*, Efflux pump mplx 0 and Arrestin-AP2 inh -4.
For Nc1cc2c(cc1Br)-c1c(C(=O)O)cccc1C2O (centres undefined) the results were Pemphigus Ab inh 104, Neddylation inh 39*, Arrestin-AP2 inh -9 and Neddyl conf inactive.
For CCCCCC(=O)N1C[C@@H](O)[C@H](n2cc(C3CC3)nn2)C[C@@H]1c1ccc(Cl)cc1 the results were Pemphigus Ab inh 106 and Neddylation inh 10.
Screening O=S1(=O)[C@H]2C[C@@H]3C=C[C@@]2(CN1Cc1cccc(F)c1)O3 returned Pemphigus Ab inh 102, Neddylation inh -7, Efflux pump mplx 0 and Arrestin-AP2 inh 24.
For COCCSc1nc(N)c2c3c(sc2n1)CN(C)CC3 the results were Pemphigus Ab inh 108, Neddylation inh 43*, Efflux pump mplx 0, Arrestin-AP2 inh 6 and Neddyl conf inactive.
CN(C)C(=S)NC(=O)C(c1ccccc1)c1ccccc1 was read as Pemphigus Ab inh -12*, Neddylation inh 1, Efflux pump mplx 0 and Arrestin-AP2 inh 24.
For CN(C)CCN(C)C1CN(C2CCCC2)S(=O)(=O)C1 (centres undefined) the results were Neddylation inh 13.
For Cc1cccc2cc(COC(=O)c3cccc([N+](=O)[O-])c3)c(=O)[nH]c12 the results were Efflux pump mplx 0.
`CCc1ccc2oc(-c3ccc(OC)cc3)cc(=Nc3c(C)n(C)n(-c4ccccc4)c3=O)c2c1` gave Pemphigus Ab inh 104, Neddylation inh 45*, Efflux pump mplx 0 and Arrestin-AP2 inh -1.
For COc1cc(NC(=O)c2ccccc2)ccc1NC(=O)Cc1ccccc1 the results were Pemphigus Ab inh 130, Neddylation inh 0, Efflux pump mplx 0 and Arrestin-AP2 inh 36.
Screening Cc1cc(OCc2cc(C(=O)N(C)CCc3cnn(C)c3)no2)cc(C)c1Cl returned Pemphigus Ab inh 97, Neddylation inh 1, Efflux pump mplx 0 and Arrestin-AP2 inh 29.
O=C(Cc1ccc(Cl)cc1)Nc1ccc(NC(=O)c2ccccc2)cc1 was read as Pemphigus Ab inh 83, Neddylation inh 33, Efflux pump mplx 0 and Arrestin-AP2 inh -1.
For COc1ccc(S(=O)(=O)N2CCN(C(=O)c3ccccc3Cc3ccccc3)CC2)cc1OC the results were Pemphigus Ab inh 100 and Neddylation inh -5.
Screening Cc1cc(C)nc(-n2nc(C)c3c(C(=O)O)cc(-c4cccc(Br)c4)nc32)n1 returned Pemphigus Ab inh 94, Neddylation inh 40*, Efflux pump mplx 0, Arrestin-AP2 inh 18 and Neddyl conf inactive.
Screening O=C(c1cc(-c2ccco2)nc2ccccc12)N1CCCC(C(F)(F)F)C1 (centres undefined) returned Pemphigus Ab inh 95, Neddylation inh 60*, Efflux pump mplx 0 and Arrestin-AP2 inh 6.
For CCCc1nnc2c(N(C)S(=O)(=O)c3ccc(C)cc3)nc3ccccc3n12 the results were Neddylation inh -2, Efflux pump mplx 0 and Arrestin-AP2 inh 5.

Assay outcomes from PubChem BioAssay.
